The nature of data set [1]: folding enthalpy; higher = less favourable; fluorescence melt of hairpins on a sequencing array, two-state fit. The note with it: sodium 0.088 M. The essentials:
(§1)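 Two-state fits, bootstrapped, provided melting temperature and folding enthalpy from Cy3 fluorescence normalised to pre-quench Cy3 and to control constructs. Library hairpins with annealed Cy3 and quencher oligos were imaged on a sequenced MiSeq flow cell in 50 mM Na-HEPES pH 8.0, 25 mM NaCl, at 2.5 °C intervals up to 60 °C. Four replicates were combined with inverse-variance weighting. A 9.35 °C upward shift was applied to fitted temperatures to match UV melts.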

The nature of data set [2]: melting temperature; fluorescence melt of hairpins on a sequencing array, two-state fit, raised by 9.35 °C to match UV melts. The note with it: sodium 0.088 M. In outline: as §1

For GCTATCGGAAACGGTAGC ((((.((....)).)))), in data set [1], the folding enthalpy was -38 kcal/mol. Further, the Tm in data set [2] turned out to be 51.8 °C.
For GCTATGAAAATAGC (((((....))))), in that order: -23.4 kcal/mol and 47.9 °C.
As for GCTATGACGAAAGTCAGC (((..(((....)))))), in data set [1], the folding enthalpy is -13.2 kcal/mol. The Tm in data set [2] was determined as 42 °C.
With GCTATGCGAAAGCACGGC ((..(((....)))..)), the folding enthalpy in data set [1] is -17.7 kcal/mol. The Tm in data set [2] worked out at 41.4 °C.
For GCTATGCGAAAGCAGAGC (((.(((....))).))) the same measures were -49 kcal/mol and 60.6 °C.
For GCTATGCGAAAGCCCAGC (((..((....))..))) the same measures were -11.6 kcal/mol and 29 °C.
With GCTATGCGAAAGCCGAGC (((..((....))..))), the folding enthalpy in data set [1] is -19 kcal/mol. Moreover, the Tm in data set [2] came out at 39.4 °C.
GCTATGCGAAAGCGAAGC (((..((....))..))): the folding enthalpy in data set [1] was -16.4 kcal/mol. The Tm in data set [2] is 44.2 °C.
For GCTATGCGAAAGCTAAGC (((..((....))..))), in that order: -17.2 kcal/mol and 47.6 °C.
For GCTATGCGAAAGCTTTGC ((.(.((....)).).)), in that order: -18.2 kcal/mol and 43.4 °C.
With GCTATGGGAAACCATAGC (((((((....))))))), in data set [1], the folding enthalpy was -40.7 kcal/mol. Also, in data set [2], the Tm is 61.4 °C.
For GCTATTCCGAAAGGAAGC (((..(((....)))))) the same measures were -14.7 kcal/mol and 32.9 °C.
For GCTCACGAAAGTGGAAGC ((((((....)))..))) the same measures were -20.9 kcal/mol and 45.4 °C.
For GCTCACGAAAGTGGCAGC ((((((....)))..))) the same measures were -14.7 kcal/mol and 44.6 °C.
As for GCTCACGAAAGTGTTAGC ((((((....)))..))), the folding enthalpy in data set [1] was -21.6 kcal/mol. In data set [2], the Tm amounted to 40.8 °C.
For GCTCACGGAAACATGAGC (((((.(....).))))), the folding enthalpy in data set [1] is -34.6 kcal/mol. Also, the Tm in data set [2] turned out to be 44.9 °C.
For GCTCAGCGAAAGCAAAGC (((..((....))..))), in that order: -13.6 kcal/mol and 38.4 °C.
As to GCTCAGCGAAAGCAGGGC ((.(.((....)).).)), the folding enthalpy in data set [1] was -19 kcal/mol. In addition, the Tm in data set [2] came out at 51.9 °C.
On to GCTCAGCGAAAGCCAAGC (((..((....))..))), for which, in data set [1], the folding enthalpy is -16.4 kcal/mol. The Tm in data set [2] came to 41 °C.
On to GCTCAGCGAAAGCCCAGC (((..((....))..))), for which the folding enthalpy in data set [1] was -12.1 kcal/mol. Besides, in data set [2], the Tm was determined as 37.2 °C.
In the case of GCTCAGCGAAAGCCGTGC ((.(.((....)).).)), the folding enthalpy in data set [1] is -12.3 kcal/mol. Further, the Tm in data set [2] turned out to be 42.4 °C.
For GCTCAGCGAAAGCCTAGC (((..((....))..))), in that order: -19.7 kcal/mol and 36.1 °C.
As for GCTCAGCGAAAGCTCTGC ((..(((....)))..)), the folding enthalpy in data set [1] is -13.4 kcal/mol. Besides, in data set [2], the Tm was found to be 28.8 °C.
For GCTCAGCGAAAGCTTAGC (((.(((....))).))), in that order: -44.9 kcal/mol and 49.4 °C.
For GCTCAGCGAAAGCTTCGC ((..(((....)))..)) the same measures were -12.6 kcal/mol and 40 °C.
On to GCTCAGCGAAAGCTTTGC ((..(((....)))..)), for which, in data set [1], the folding enthalpy is -14.4 kcal/mol. In addition, in data set [2], the Tm came out at 38.6 °C.
For GCTCAGGAAACTGAGC ((((((....)))))) the same measures were -42.4 kcal/mol and 64.7 °C.
For GCTCAGGGAAACCTGAGC (((((((....))))))), in that order: -44.7 kcal/mol and 68.3 °C.
As to GCTCATGGAAACGTGAGC (((((.(....).))))), the folding enthalpy in data set [1] is -47.5 kcal/mol. The Tm in data set [2] is 53.4 °C.
For the sequence GCTCCAACGAAAGTTAGC (((..(((....)))))), in data set [1], the folding enthalpy is -11.8 kcal/mol. Moreover, in data set [2], the Tm worked out at 27.9 °C.
On to GCTCCACGAAAGTGAGC (((.(((....)))))), for which the folding enthalpy in data set [1] was -26.2 kcal/mol. Moreover, the Tm in data set [2] stood at 54 °C.
For GCTCCACGAAAGTGCAGC (((.(((....))).))), the folding enthalpy in data set [1] is -22.1 kcal/mol. The Tm in data set [2] was 46.2 °C.
For GCTCCCACGAAAGTGAGC (((..(((....)))))) the same measures were -17.1 kcal/mol and 40.2 °C.
GCTCCCGAAAGGGAAAGC ((((((....)))..))): the folding enthalpy in data set [1] was -16.6 kcal/mol. Further, in data set [2], the Tm amounted to 51.7 °C.
Turning to GCTCCCGAAAGGGCGAGC ((((((....)))..))), in data set [1], the folding enthalpy is -16.3 kcal/mol. Besides, the Tm in data set [2] was 47.9 °C.
On to GCTCCCGAAAGGGTTAGC ((((((....)))..))), for which the folding enthalpy in data set [1] was -16.2 kcal/mol. Further, the Tm in data set [2] was found to be 43.3 °C.
GCTCCCGGAAACGGGAAC (.(((((....))))).): the folding enthalpy in data set [1] was -15 kcal/mol. Also, the Tm in data set [2] was 43 °C.
For GCTCCGACGAAAGTCAGC (((..(((....)))))), in that order: -13.3 kcal/mol and 32.2 °C.
For GCTCCGCGAAAGCATAGC (((..((....))..))), in that order: -10.1 kcal/mol and 33.1 °C.
For GCTCCGCGAAAGCCGCGC ((.(.((....)).).)), in data set [1], the folding enthalpy is -11.8 kcal/mol. The Tm in data set [2] turned out to be 36.2 °C.
For GCTCCGCGAAAGCCGTGC ((.(.((....)).).)) the same measures were -9.49 kcal/mol and 39.1 °C.
For GCTCCGCGAAAGCTCAGC (((..((....))..))) the same measures were -9.77 kcal/mol and 27.2 °C.
For GCTCCGCGAAAGCTGCGC ((.(.((....)).).)) the same measures were -14.5 kcal/mol and 44.4 °C.
Turning to GCTCCGGCGAAAGCCAGC (((..(((....)))))), the folding enthalpy in data set [1] was -11.2 kcal/mol. Besides, the Tm in data set [2] was 32.6 °C.
For GCTCCGGGAAACCGAAGC (((.(((....))).))), in that order: -27.9 kcal/mol and 47.5 °C.
Take GCTCCTCGAAAGAGAAGC (((.(((....))).))): the folding enthalpy in data set [1] was -29.4 kcal/mol. In addition, in data set [2], the Tm was 46.1 °C.
Consider GCTCGAACGAAAGTTAGC (((..(((....)))))), for which, in data set [1], the folding enthalpy is -12.1 kcal/mol. Moreover, the Tm in data set [2] turned out to be 31.5 °C.
Turning to GCTCGACCGAAAGGTAGC (((..(((....)))))), the folding enthalpy in data set [1] is -13.8 kcal/mol. Also, in data set [2], the Tm is 39 °C.
With GCTCGACGAAAGTCAGC (((.(((....)))))), the folding enthalpy in data set [1] was -19.3 kcal/mol. Besides, the Tm in data set [2] came out at 51.6 °C.
For GCTCGACGAAAGTCTAGC (((.(((....))).))), in that order: -41.8 kcal/mol and 49.6 °C.
As to GCTCGAGCGAAAGCTAGC (((..(((....)))))), the folding enthalpy in data set [1] was -13.2 kcal/mol. In data set [2], the Tm turned out to be 39.1 °C.
For GCTCGAGGAAACTCAAGC (((.(((....))).))) the same measures were -30.7 kcal/mol and 37.7 °C.
For GCTCGCCGAAAGGCTAGC (((.(((....))).))), in that order: -27.9 kcal/mol and 54.6 °C.
Regarding GCTCGCGAAAGCGTAGC ((((((....))).))), the folding enthalpy in data set [1] is -19 kcal/mol. Also, in data set [2], the Tm was 61.9 °C.
For GCTCGCGAAAGCGTTAGC ((((((....)))..))), in that order: -14.1 kcal/mol and 45.9 °C.
Turning to GCTCGCGGAAACGTGAGC ((((.((....)).)))), the folding enthalpy in data set [1] is -37.6 kcal/mol. In data set [2], the Tm stood at 64.9 °C.
With GCTCGCGGAAACGTGGGC ((.(.((....)).).)), in data set [1], the folding enthalpy is -34 kcal/mol. For the same sequence, in data set [2], the Tm was 50.2 °C.
In the case of GCTCGGCGAAAGCTCAGC (((..((....))..))), the folding enthalpy in data set [1] was -11.9 kcal/mol. For the same sequence, the Tm in data set [2] turned out to be 44.7 °C.
For GCTCGTGCGAAAGCAAGC (((..(((....)))))), in that order: -7.01 kcal/mol and 45.5 °C.
In the case of GCTCGTGGAAACATGAGC ((((.((....)).)))), the folding enthalpy in data set [1] was -37.1 kcal/mol. Besides, in data set [2], the Tm is 54.5 °C.
For GCTCGTGGAAACATGGGC ((.(.((....)).).)) the same measures were -17.1 kcal/mol and 42.9 °C.
For GCTCGTGGAAACGCGAGC (((((.(....).))))), the folding enthalpy in data set [1] is -47.9 kcal/mol. Moreover, the Tm in data set [2] turned out to be 63.2 °C.
For GCTCTAGCGAAAGCTAGC (((..(((....)))))) the same measures were -5.88 kcal/mol and 38.3 °C.
Take GCTCTAGGAAACTAGAGC (((((((....))))))): the folding enthalpy in data set [1] is -44.6 kcal/mol. The Tm in data set [2] was 60.1 °C.
On to GCTCTCGAAAGAGTAAGC ((((((....)))..))), for which the folding enthalpy in data set [1] is -22.6 kcal/mol. The Tm in data set [2] was 39.7 °C.
For GCTCTCGGAAACAAGAGC (((((.(....).))))), in that order: -33.6 kcal/mol and 40.2 °C.
For GCTCTGCCGAAAGGCAGC (((..(((....)))))) the same measures were -6.01 kcal/mol and 40 °C.
On to GCTCTGCGAAAGCACTGC ((..(((....)))..)), for which the folding enthalpy in data set [1] was -10.7 kcal/mol. The Tm in data set [2] is 31.6 °C.
For GCTCTGCGAAAGCCGAGC ((((.((....)).)))), in that order: -25.2 kcal/mol and 60.1 °C.
For GCTCTGCGAAAGCCGTGC ((.(.((....)).).)), in that order: -11.9 kcal/mol and 36.2 °C.
As for GCTCTGCGAAAGCCTAGC (((..((....))..))), the folding enthalpy in data set [1] was -14.7 kcal/mol. Also, in data set [2], the Tm is 36.6 °C.
For the sequence GCTCTGCGAAAGCTAAGC (((..((....))..))), the folding enthalpy in data set [1] was -13.4 kcal/mol. Also, in data set [2], the Tm was determined as 37.9 °C.
Consider GCTCTGGCGAAAGCCAGC (((..(((....)))))), for which the folding enthalpy in data set [1] was -6.82 kcal/mol. Also, the Tm in data set [2] was 31.5 °C.

(Values after the array DNA melting data of Ke et al. (doi:10.1101/2024.01.08.574731).)
